# Screens: PubChem BioAssay, several laboratories
# Hep lipid drop – hepatic lipid droplet formation modulation. AML12 mouse hepatocytes, oleate lipid droplets, BODIPY imaging. inhibition, % at 6.5 µM. 0.4% of 240,000 active;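 active = lipid droplet intensity inhibited by at least 50%, with more than 500 cells counted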
#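 material = mouse AML12 hepatocyte cell line, fixed after treatment | also added = 100 µM oleic acid challenge | doses = compound at 6.5 µM only | schedule = overnight exposure | technique = Image-based BODIPY and DAPI two-channel analysis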
# SR-BI HDL uptake – inhibitors of mouse SR-BI mediated HDL lipid uptake; Q61009; ldlA[mSR-BI] CHO cells, DiI-HDL uptake fluorescence, 3 h; inhibition, % at 12.5 µM; 0.96% of 320,000 active; AID 488896;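 active = mean replicate inhibition of at least 70% and a set share of replicates each scoring 70 or more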;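 note: 0% = median of neutral control wells and 100% = median of positive control wells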
# Target sequence (Q61009 whole entry, looked up): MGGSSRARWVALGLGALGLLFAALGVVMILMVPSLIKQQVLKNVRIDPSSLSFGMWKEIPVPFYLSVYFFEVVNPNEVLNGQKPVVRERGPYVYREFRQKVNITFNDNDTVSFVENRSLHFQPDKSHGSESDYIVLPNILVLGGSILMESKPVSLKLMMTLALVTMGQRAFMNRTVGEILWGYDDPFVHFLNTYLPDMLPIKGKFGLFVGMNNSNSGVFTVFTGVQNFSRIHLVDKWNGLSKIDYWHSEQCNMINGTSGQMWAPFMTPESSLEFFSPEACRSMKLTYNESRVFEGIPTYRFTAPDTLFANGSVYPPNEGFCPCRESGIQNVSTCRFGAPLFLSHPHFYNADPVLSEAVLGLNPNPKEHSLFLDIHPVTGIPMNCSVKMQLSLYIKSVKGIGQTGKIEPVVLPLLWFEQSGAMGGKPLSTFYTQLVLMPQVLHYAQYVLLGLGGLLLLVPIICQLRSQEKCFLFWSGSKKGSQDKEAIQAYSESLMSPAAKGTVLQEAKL
# AHR activator – activators of human aryl hydrocarbon receptor; AHR-responsive luciferase reporter cells, luminescence; activation, % at 5 µM; 2.5% of 320,000 active; AID 2796; in the data active = activation above about 47%;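 note: 0% = vehicle wells and 100% = reference agonist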
# SMARCA2 act – increases SMARCA2 function in MMTV reporter cells | MG213 cells, MMTV-luciferase reporter, dexamethasone, overnight | activation, % at 9.1 µM | 1% of 370,000 active | AID 652017; in the data active = activation above about 7.8%;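 note: 0% = vehicle wells and 100% = reference activator wells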
# SR-BI DiI-HDL act – SR-BI HDL lipid transfer activation; CHO ldlA[mSR-BI] cells, DiI-HDL uptake fluorescence, 3 h; 100 = double the neutral-control signal; AID 504775; activation, % at 12.5 µM; 0.096% of 320,000 active;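 active = mean replicate activation of at least 60% and every replicate at or above 60%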;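 note: 0% = median plate neutral-control signal and 100% = twice that signal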
#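 System: CHO ldlA[mSR-BI] cells / Medium: HEPES-buffered (25 mM, pH 7.4) F12 plus 0.5% BSA / Probe or stimulus: labelled HDL, 10 µg/mL / Doses: single compound concentration, delivered by pin transfer / Schedule: 3 h, 37 °C / Measured by: DiI fluorescence, bottom read / Measure: cell-associated DiI fluorescence as measure of HDL uptake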
# Yeast superoxide – yeast age-related superoxide inhibition as caloric restriction mimetic; S. cerevisiae aged cells, superoxide DHE fluorescence; stronger effect = lower value; superoxide response (% of plate mean), % at 10 µM; 0.18% of 330,000 active;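 active = superoxide response under a set limit, about three screen SD below normal, cut at about 65% in these data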;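 note: yeast aged for seven days with compound at 30 °C before DHE staining; 100% = average MFI of all compound-treated wells on the plate with controls excluded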
# * hit, by the source's call; i = inactive; nt = no result given. A selection: hits, their analogues and other compounds. The true share with any hit is near 4.3%.
SMILES,Hep lipid drop,SR-BI HDL uptake,AHR activator,SMARCA2 act,SR-BI DiI-HDL act,Yeast superoxide
CCN(CC)C(CNC(=O)CSc1nnnn1-c1ccc(C)c(C)c1)c1ccco1 (configuration not stated),nt,8.3,0.2,2.3,-8.3,64.3*
CN(C)/N=C/c1ccc([N+](=O)[O-])cc1[N+](=O)[O-],-23.5,6.8,59.1*,-0.3,-6.8,89.7
C/C(=N\NC(=O)c1cccc(Cl)c1)c1cccc(NC(=O)c2ccco2)c1,-0.9,-2.2,8.7,5.9,2.2,86.4
CCc1ccc(N2CCN(C(=O)c3ccc(OC)c(OC)c3)CC2)cc1,-1.0,9.2,-0.8,-3.1,-9.2,86.3
Cn1ccsc1=NC(=O)c1ccc(S(C)(=O)=O)c([N+](=O)[O-])c1,-2.4,11.6,61.8*,-1.4,-11.6,108.5
CCOc1ccc(-c2nc(CN(Cc3ccccc3)C[C@@H]3CCC(=O)N3)c(C)o2)cc1,-1.7,31.5,13.7,-1.5,-31.5,113.1
C/C(=N\NC(=O)c1cc2ccccc2cc1O)c1ccc2c(c1)OCO2,nt,11.5,4.8,3.6,-11.5,93.1
CCCCN(CC)c1nc(-c2ccncc2)nc2ccccc12,-4.9,28.6,72.7*,-0.3,-28.6,90.9
CCOC(=O)C1=C(C(=O)OCC)C2N(Cc3ccc(Br)cc3)c3ccccc3[C@@]23C[C@@H](C(=O)OC)N(S(=O)(=O)c2ccc(F)cc2)C3=N1 (some centres not stated),nt,nt,nt,-1.4,nt,nt
CCN(CC)S(=O)(=O)c1cc(C(=O)NC2=NCCS2)ccc1Cl,nt,73.9*,10.1,-1.3,-73.9,101.6
CC1(C(=O)NCc2ccccc2)CN(S(C)(=O)=O)CC(=O)N1Cc1ccco1 (configuration not stated),nt,nt,nt,-1.6,nt,nt
CCn1c(COc2ccccc2)nnc1SCC(=O)Nc1ccc(Oc2ccccc2)cc1,nt,nt,nt,-3.1,nt,nt
CCCCc1cc(=O)oc2cc(C)cc(OCC(=O)NCc3ccncc3)c12,-18.1,6.5,56.0*,0.1,-6.5,98.1
c1ccc(COCCc2cn(Cc3ccccc3)c3ccccc23)cc1,nt,nt,nt,-1.4,nt,nt
Cc1cc(C)c2cc(C(=O)Nc3ccc4c(c3)OCO4)[nH]c2c1,3.9,nt,10.5,0.6,nt,105.2
Cc1[nH]nc2c1C(c1ccc(F)cc1)N(Cc1ccccc1)C2=O (configuration not stated),nt,nt,nt,2.2,nt,nt
CCOc1ccccc1NC(=O)c1ccc2c(c1)C(=O)N(CC1CCCO1)C2=O (configuration not stated),-1.2,43.9,73.4*,2.5,-43.9,97.2
COc1nnc(-c2ccc(N3CCCCC3)c(N)c2)c2ccccc12,nt,35.1,64.3*,-2.5,nt,90.2
Cc1cc(NC(=O)c2ccc3c(c2)OCCO3)ccc1NC(=O)c1cc2ccccc2o1,-1.2,67.8,-7.9,-1.5,-67.8,117.5
CCOC(=O)N1CCN(C(=O)C[C@@H]2C[C@]3(C(=O)OCC)CCC4=C3N(CCC4)C2=O)CC1,nt,nt,nt,-3.4,nt,nt
OCCNc1nc(Nc2cccc(O)c2)nc2ccccc12,17.5,nt,19.2,-1.8,nt,110.2
COc1ccc(NC(=O)c2sc3nc(-c4cccnc4)ccc3c2N)cc1OC,nt,73.6*,-6.4,-5.2,-73.6,102.6
CC(/C=N/NC(=O)Cc1cccs1)=C\c1ccco1,nt,-1.6,-1.7,-2.5,1.6,116.8
Nn1c(SCC(=O)Nc2ccc(F)cc2)nnc1-c1ccccn1,nt,5.1,48.1*,-2.7,-5.1,101.5
CC(C)c1nc2oc3c(NCCO)ncnc3c2c2c1COC(C)(C)C2,2.2,-239.0,4.0,1.5,239.0*,84.6
SMILES,Hep lipid drop,SR-BI HDL uptake,AHR activator,SMARCA2 act,SR-BI DiI-HDL act,Yeast superoxide
CCCCn1c(CN2CCOCC2)nc2c1c(=O)n(C)c(=O)n2C,-4.9,0.0,-2.1,-0.9,0.0,99.4
COC(=O)N1C[C@H](OC(=O)c2ccc(-c3ccccc3)cc2)[C@H]2C[C@@H]1c1ccccc1O2,nt,nt,nt,-5.4,nt,nt
CCOc1ccccc1/C=N/NC(=O)c1cccc(S(=O)(=O)N2CCOCC2)c1,-13.2,82.1*,9.4,1.6,-82.1,118.7
CCCCCN1CCCCC(NC(=O)CSc2ccccc2)C1=O (configuration not stated),nt,nt,nt,-0.1,nt,nt
Cc1ccc2c(c1)[nH]c1c(=O)n(CCCN3CCOCC3)cnc12,nt,-26.5,34.9,1.4,26.5,99.9
CCN(CC)S(=O)(=O)c1ccc2oc(C(=O)NCc3ccc(C)cc3)c(C)c2c1,3.1,75.7*,5.6,-4.3,-75.7,95.7
O=C(NC1CCCCN(Cc2cccc(Cl)c2)C1=O)c1ccc(F)c(F)c1 (configuration not stated),nt,nt,nt,-2.0,nt,nt
CC(=O)Nc1ccc(C(=O)N/N=C/c2ccccc2OCc2ccccc2)cc1,11.1,79.4*,2.2,1.9,-79.4,94.3
CC1CCCC(C)N1CCCNC(=O)c1ccc2nc(N3CCOCC3)sc2c1 (configuration not stated),-17.7,3.9,7.4,0.1,-3.9,204.1
COCC(=O)N(C)[C@H]1C[C@H]2c3[nH]c4cccc(-c5cccc(F)c5)c4c3CCN2C(=O)[C@H]1[C@H](C)O,nt,nt,nt,2.2,nt,nt
O=C(CCc1nc(-c2ccccc2F)no1)NCCc1ccc(F)cc1,nt,nt,nt,6.3,nt,nt
O=C(Nc1ccccc1)Nc1cccc2cccnc12,31.9,39.3,70.9*,1.9,-39.3,108.6
Cc1ccc(NC(=O)c2cccc(C(=O)Nc3ccc(C)c(C)c3)n2)cc1C,-0.8,74.7*,5.8,7.0,-74.7,77.1
Cc1onc(-c2ccccc2Cl)c1C(=O)OCC(=O)Nc1ccc2c(c1)OCO2,nt,17.2,55.8*,-3.2,-17.2,i
Nc1c(-c2cccs2)cnn1-c1nc(-c2ccc(Cl)cc2Cl)cs1,nt,35.1,41.9,-5.1,-35.1,111.2
C/C(CCc1oc2ccc(Cl)cc2c1-c1ccc(C)o1)=N\O,-1.0,47.8,29.2,-4.9,-47.8,106.7
CCOC(=O)Cc1csc2nc(-c3ccccc3)cn12,nt,nt,nt,-2.1,nt,nt
Cc1cccc(NC(=O)c2cc(Cl)nc3ccccc23)c1,nt,34.8,61.7*,-1.9,-34.8,84.6
C=CCN1C(=O)C(CC(=O)Nc2ccccc2F)S/C1=N\c1nccs1 (configuration not stated),-24.7,84.5*,15.8,-0.9,-84.5,92.7
O=C(Nc1cccc(Cl)c1)c1nc[nH]c1C(=O)NCCCNC(=O)c1[nH]cnc1C(=O)Nc1cccc(Cl)c1,nt,-16.2,34.1,1.2,16.2,100.1
N#Cc1nc(-c2ccc(OCc3ccc(Cl)cc3)cc2)oc1N1CCOCC1,nt,75.5*,0.9,0.5,-75.5,96.4
O=C(OCCCN1CCC2(CCCCC2)C1=O)c1ccccc1,nt,nt,nt,-2.3,nt,nt
O=C(Nc1ccccc1)Nc1cccc2ccccc12,-2.8,25.7,20.6,-0.4,-25.7,100.6
COc1cc2c(cc1NC(=O)C(C)OC(=O)C1CC(=O)N(Cc3ccco3)C1)oc1ccccc12 (configuration not stated),15.0,69.6,53.8*,3.6,-69.6,105.5
CN(Cc1ccccc1)C(=O)c1[nH]cnc1C(=O)Nc1ccc(Cl)cc1,nt,17.8,65.6*,-0.9,-17.8,118.8
COc1ccc(/C=N/NC(=O)c2cccnc2)c2ccccc12,-2.6,-8.2,25.9,0.4,8.2,84.9
C=CCNc1ncnc2c1[nH]c1ccc(C)cc12,-11.8,-3.8,104.6*,1.1,3.8,95.0
